Data taken from paper PMC6172068 (Cancer Science, 2018).

Assays:
[1] = tested on: relapsed/refractory (R/R) acute myeloid leukemia (AML); assay: Antileukemic activity; type: in vivo, Japanese patients
Summary of the method: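 Adults (≥18 years) with relapsed/refractory AML took an oral test compound once daily in escalating cohorts (20–300 mg/d). Cycle 0 was a single dose with 2-day observation, followed by 28-day cycles. Marrow aspirates or biopsies were taken at screening, Cycle 1 Day 28, Day 1 of later cycles and end of treatment. CR, CRp and CRi followed International Working Group criteria. The full analysis set was used.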

[2] = tested on: relapsed/refractory (R/R) AML; details: cited from earlier work
FLT3 = details: preclinical studies; cited from earlier work
AXL = details: preclinical studies; cited from earlier work
[3] = tested on: FLT3 receptors expressing F691 gatekeeper mutations; details: leukemic cells; cited from earlier work
[4] = FLT3 mutation-negative patients, Total (n = 11)
[5] = FLT3 mutation-positive patients, 20 mg (n = 1)
[6] = FLT3 mutation-positive patients, 40 mg (n = 1)
[7] = FLT3 mutation-positive patients, 80 mg (n = 1)
[8] = FLT3 mutation-positive patients, 200 mg (n = 2)
[9] = patients with mutated FLT3 (n = 5), 1 patient
[10] = patients with wild-type FLT3 (n = 11), 1 patient

## CCc1nc(C(N)=O)c(Nc2ccc(N3CCC(N4CCN(C)CC4)CC3)c(OC)c2)nc1NC1CCOCC1 [gilteritinib]
[1]; All patients, 20 mg (n = 1)
  CR: 0 n (%, [95% CI])
  CRc (CR plus CRp plus CRi): 1 (100 [2.5, 100]) n (%, [95% CI])
  CRi: 1 (100 [2.5, 100]) n (%, [95% CI])
  CRp: 0 n (%, [95% CI])
  ORR (CRc plus PR): 1 (100 [2.5, 100]) n (%, [95% CI])
  PR: 0 n (%, [95% CI])
[1]; All patients, 40 mg (n = 3)
  CR: 0 n (%, [95% CI])
  CRc (CR plus CRp plus CRi): 0 n (%, [95% CI])
  CRi: 0 n (%, [95% CI])
  CRp: 0 n (%, [95% CI])
[1]; All patients, 80 mg (n = 4)
  CR: 1 (25 [0.6, 80.6]) n (%, [95% CI])
  CRc (CR plus CRp plus CRi): 1 (25 [0.6, 80.6]) n (%, [95% CI])
  CRi: 0 n (%, [95% CI])
  CRp: 0 n (%, [95% CI])
  ORR (CRc plus PR): 2 (50 [6.8, 93.2]) n (%, [95% CI])
  PR: 1 (25 [0.6, 80.6]) n (%, [95% CI])
[1]; All patients, 120 mg (n = 2)
  CR: 0 n (%, [95% CI])
  CRc (CR plus CRp plus CRi): 1 (50 [1.3, 98.7]) n (%, [95% CI])
  CRi: 1 (50 [1.3, 98.7]) n (%, [95% CI])
  CRp: 0 n (%, [95% CI])
  ORR (CRc plus PR): 1 (50 [1.3, 98.7]) n (%, [95% CI])
  PR: 0 n (%, [95% CI])
[1]; All patients, 200 mg (n = 7)
  CR: 0 n (%, [95% CI])
  CRc (CR plus CRp plus CRi): 4 (57.1 [18.4, 90.1]) n (%, [95% CI])
  CRi: 1 (14.3 [0.4, 57.9]) n (%, [95% CI])
  CRp: 3 (42.9 [9.9, 81.6]) n (%, [95% CI])
  ORR (CRc plus PR): 4 (57.1 [18.4, 90.1]) n (%, [95% CI])
  PR: 0 n (%, [95% CI])
[1]; All patients, 300 mg (n = 2)
  CR: 0 n (%, [95% CI])
  CRc (CR plus CRp plus CRi): 0 n (%, [95% CI])
  CRi: 0 n (%, [95% CI])
  CRp: 0 n (%, [95% CI])
  ORR (CRc plus PR): 0 n (%, [95% CI])
  PR: 0 n (%, [95% CI])
[1]; FAS, all doses, 7 of 19 patients, 95% CI: 16.3, 61.6
  CRc: 36.8%
[1]; FAS, all doses, n = 9/19, 95% CI: 24.4, 71.1
  ORR: 47.4%
[1]; FAS, 95% CI: 28.0, 116.0
  Median duration of CRc: 86.5 days
[1]; FAS, 95% CI: 28.0, 139.0
  Median duration of remission: 113.5 days
[1]; [4]
  CR: 1 (9.1 [0.2, 41.3]) n (%, [95% CI])
  CRc (CR plus CRp plus CRi): 3 (27.3 [6.0, 61.0]) n (%, [95% CI])
  CRi: 0 n (%, [95% CI])
  CRp: 2 (18.2 [2.3, 51.8]) n (%, [95% CI])
  ORR (CRc plus PR): 4 (36.4 [10.9, 69.2]) n (%, [95% CI])
  PR: 1 (9.1 [0.2, 41.3]) n (%, [95% CI])
[1]; FLT3 mutation-positive patients (n = 5), 95% CI: 14.7, 94.7
  CRc: 60%
[1]; FLT3 mutation-positive patients (n = 5), 95% CI: 28.4, 99.5
  ORR: 80%
[1]; [5]
  CR: 0 n (%, [95% CI])
  CRc (CR plus CRp plus CRi): 1 (100 [2.5, 100]) n (%, [95% CI])
  CRi: 1 (100 [2.5, 100]) n (%, [95% CI])
  CRp: 0 n (%, [95% CI])
  ORR (CRc plus PR): 1 (100 [2.5, 100]) n (%, [95% CI])
  PR: 0 n (%, [95% CI])
[1]; [6]
  CR: 0 n (%, [95% CI])
  CRc (CR plus CRp plus CRi): 0 n (%, [95% CI])
  CRi: 0 n (%, [95% CI])
  CRp: 0 n (%, [95% CI])
  ORR (CRc plus PR): 0 n (%, [95% CI])
  PR: 0 n (%, [95% CI])
[1]; [7]
  CR: 0 n (%, [95% CI])
  CRc (CR plus CRp plus CRi): 0 n (%, [95% CI])
  CRi: 0 n (%, [95% CI])
  CRp: 0 n (%, [95% CI])
  ORR (CRc plus PR): 1 (100 [2.5, 100]) n (%, [95% CI])
  PR: 1 (100 [2.5, 100]) n (%, [95% CI])
[1]; [8]
  CR: 0 n (%, [95% CI])
  CRc (CR plus CRp plus CRi): 2 (100 [15.8, 100]) n (%, [95% CI])
  CRi: 1 (50 [1.3, 98.7]) n (%, [95% CI])
  CRp: 1 (50 [1.3, 98.7]) n (%, [95% CI])
  ORR (CRc plus PR): 2 (100 [15.8, 100]) n (%, [95% CI])
  PR: 0 n (%, [95% CI])
[1]; FLT3 mutation-positive patients, 95% CI: 30.0, 116.0
  Median duration of CRc: 63.0 days
[1]; FLT3 mutation-positive patients, 95% CI: 30.0, not evaluable
  Median duration of remission: 89.5 days
[1]; [9]
  CR with incomplete platelet recovery: 20%
  partial remission (PR): 20%
[1]; patients with mutated FLT3 (n = 5), 2 patients
  CR with incomplete hematologic recovery: 40%
[1]; [10]
  CR: 9.1%
  PR: 9.1%
[1]; patients with wild-type FLT3 (n = 11), 2 patients
  CR with incomplete platelet recovery: 18.2%
[1]; patients without FLT3 mutations (n = 11), 95% CI: 6.0, 61.0
  CRc: 27.3%
[1]; patients without FLT3 mutations (n = 11), 95% CI: 10.9, 69.2
  ORR: 36.4%
[1]; patients without FLT3 mutations, 95% CI: 28.0, 111.0
  Median duration of CRc: 69.5 days
[1]; patients without FLT3 mutations, 95% CI: 28.0, 127.0
  Median duration of remission: 111.0 days
[2]; doses ≥80 mg/d
  median OS duration: 31 weeks
  overall response rate (ORR): 52%
[2]; once-daily oral, R/R AML, USA, Germany and Italy
  maximum tolerated dose (MTD): 300 mg/day
FLT3
  inhibition of FLT3: robust inhibitor
AXL
  inhibition of AXL: robust inhibitor
[3]
  inhibition of FLT3 receptors expressing F691 gatekeeper mutations: weak inhibitor
